Data reported in ChEMBL document CHEMBL1129667, “Synthesis and antiviral activity of 2'-deoxy-4'-thio purine nucleosides” (J Med Chem, 1996).

What was measured:
Homo sapiens [1] = species: Homo sapiens; assay: Inhibitory activity of compound against hepatitis B virus (HBV) in growing cultures of 2.2.15 cells; type: functional, cell-based; conditions: HepG2 2.2.15
Outline: (§1)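 Growing cultures of 2.2.15 cells, used for both antiviral effect and cytotoxicity. IC50 and CC50 each come from five compound concentrations encompassing the value. Data are means of four replicate samples.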

MRC5 [2] = assay: Inhibitory activity of compound against human cytomegalovirus (HCMV) strain AD169 in monolayers of MRC5 cells; type: functional, cell-based
Outline: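 MRC5 human embryonic lung monolayers infected with HCMV AD169 at ca. 0.01 infectious particles/cell. Compound added at six concentrations, each in triplicate, then incubated 5 days. IC50 estimated from well HCMV DNA measured by blotting and quantitative specific DNA hybridization. Reported value is the mean of at least two determinations done at different times.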

IM-9 [3] = assay: Cytotoxic activity of compound against growing cultures of human leukemicB-cell line IM-9 at 100 uM; type: functional
MOLT-4 [4] = assay: Cytotoxic activity of compound against growing cultures of human leukemic T-cell lines Molt-4 100 uM; type: functional
MRC5 [5] = assay: Cytotoxic activity of compound against uninfected MRC5 cells; type: functional; conditions: Homo sapiens
Outline: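 Uninfected MRC5 monolayers given the same six compound concentrations in triplicate and incubated 5 days. Minimum cytotoxic dose estimated by microscopic examination.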

CCRF-CEM [6] = assay: Cytotoxic activity of compound against growing cultures of human leukemic T-cell lines CEM 100 uM; type: functional
Homo sapiens [7] = species: Homo sapiens; assay: Cytotoxic activity of compound against uninfected 2.2.15 cells.; type: functional; conditions: HepG2 2.2.15; outline: as §1
MOLT-4 [8] = assay: Cytotoxic activity of compound against growing cultures of human leukemic T-cell lines Molt-4 at 100 uM; type: functional
CCRF-CEM [9] = assay: Cytotoxic activity of compound against growing cultures of human leukemic T-cell lines CEM at 100 uM; type: functional
MOLT-4 [10] = assay: Cytotoxic activity of compound against growing cultures of human leukemic T-cell lines Molt-4; type: functional
Outline: (§2)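 Growing cultures of the human leukemic line (T-cell CEM or Molt 4; B-cell IM-9). CC50 taken from five compound concentrations spanning the CC50. Data are means of three replicate samples.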

CCRF-CEM [11] = assay: Cytotoxic activity of compound against growing cultures of human leukemic T-cell lines CEM; type: functional; outline: as §2
IM-9 [12] = assay: Cytotoxic activity of compound against growing cultures of human leukemicB-cell line IM-9; type: functional; outline: as §2

| Compound | IC50 (Homo sapiens [1]) | IC50 (MRC5 [2]) | CC50 (IM-9 [3]) | CC50 (MOLT-4 [4]) | CC50 (MRC5 [5]) | CC50 (CCRF-CEM [6]) | CC50 (Homo sapiens [7]) | Control (IM-9 [3]) | Control (MOLT-4 [8]) | Control (CCRF-CEM [9]) | CC50 (MOLT-4 [10]) | CC50 (CCRF-CEM [11]) | CC50 (IM-9 [12]) |
| --- | --- | --- | --- | --- | --- | --- | --- | --- | --- | --- | --- | --- | --- |
| Nc1nc(Cl)c2ncn(C3CC(O)C(CO)S3)c2n1 (stereo unspecified) | 0.001 µM | 0.1 µM | 42 µM | 3.8 µM | 2 µM | 10 µM | > 0.2 µM |  |  |  |  |  |  |
| CCCNc1nc(N)nc2c1ncn2C1CC(O)C(CO)S1 (stereo unspecified) | 0.061 µM | 2 µM |  |  | > 50 µM |  | > 0.2 µM | 92% | 52% | 68% |  |  |  |
| C=CCNc1nc(N)nc2c1ncn2C1CC(O)C(CO)S1 (stereo unspecified) | 0.058 µM | 1.5 µM |  |  | > 200 µM |  | > 0.2 µM | 67% |  |  | 40 µM | 60 µM |  |
| CSc1nc(N)nc2c1ncn2C1CC(O)C(CO)S1 (stereo unspecified) | 0.45 µM | 2 µM |  |  | > 20 µM |  | > 200 µM | 88% | 73% | 78% |  |  |  |
| Nc1nc(N2CCCCC2)c2ncn(C3CC(O)C(CO)S3)c2n1 (stereo unspecified) | 4 µM | 6 µM |  |  | > 200 µM |  | > 200 µM | 88% | 77% | 80% |  |  |  |
| COc1nc(N)nc2c1ncn2C1CC(O)C(CO)S1 (stereo unspecified) | 0.0025 µM | 0.062 µM |  |  | > 5 µM |  | 14 µM |  |  |  | 2 µM | 8 µM | 5 µM |
| Nc1nc(O)c2ncn(C3CC(O)C(CO)S3)c2n1 (stereo unspecified) | 0.002 µM | 0.06 µM |  |  | 2 µM |  | 13 µM |  |  |  | 14 µM | 9 µM | 4 µM |
| Nc1nc(N2CCCC2)c2ncn(C3CC(O)C(CO)S3)c2n1 (stereo unspecified) | 0.85 µM | 10 µM |  |  | > 200 µM |  | > 200 µM | 99% | 112% | 71% |  |  |  |
| Nc1nc(OCC2CC2)c2ncn(C3CC(O)C(CO)S3)c2n1 (stereo unspecified) | 0.035 µM | 0.6 µM |  |  | > 20 µM |  | > 0.2 µM |  |  |  | 13 µM | 41 µM | 61 µM |
| CCN(C)c1nc(N)nc2c1ncn2C1CC(O)C(CO)S1 (stereo unspecified) | 0.19 µM | 2 µM |  |  | > 20 µM |  | > 200 µM | 85% | 77% | 69% |  |  |  |
| CC(C)Nc1nc(N)nc2c1ncn2C1CC(O)C(CO)S1 (stereo unspecified) | 0.3 µM | 4 µM |  |  | > 100 µM |  | > 200 µM | 90% | 77% | 80% |  |  |  |
| Nc1nc(NC2CC2)c2ncn(C3CC(O)C(CO)S3)c2n1 (stereo unspecified) | 0.0072 µM | 0.2 µM |  |  | 15 µM |  | 77 µM | 78% | 11% | 68% |  |  |  |
| CN(c1nc(N)nc2c1ncn2C1CC(O)C(CO)S1)C1CC1 (stereo unspecified) | 0.3 µM | 2 µM |  |  | > 20 µM |  | 101 µM | 72% |  | 58% | 100 µM |  |  |
